Where “and” joins values, the source holds several entries; their conditions need not be identical. Identical values can stand only once.
Test system: Fibroblast
Assay: Multiplex assay against human fibroblast
Assay type: toxicity, cell-based
How it was run: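 Per cents of healthy-nucleus cells form the tubulin, mitochondrial-mass and membrane-permeability phenotype values. Live cells were stained at seeding with Hoechst33342, BioTracker Green Microtubule Cytoskeleton Dye, MitoTracker Red and Annexin V Alexa Fluor 680. After compound addition they were imaged on a CQ1 microscope at 37°C and 5% CO2, and CellPathfinder machine-learning gating split them into Hoechst high-intensity objects or normal cells, normal cells into healthy, pyknosed or fragmented nuclei, and pyknosed cells into mitotic or apoptotic.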

[1] = 12 h, 1 µM, compound concentration 1 uM
[2] = 12 h, 10 µM, compound concentration 10 uM
[3] = 24 h, 1 µM, compound concentration 1 uM
[4] = 24 h, 10 µM, compound concentration 10 uM
[5] = 48 h, 1 µM, compound concentration 1 uM
[6] = 48 h, 10 µM, compound concentration 10 uM

CC(C)(O)C(=O)N1CCN(c2ccc(C(F)(F)F)c(C3=C(c4c[nH]c5ccccc45)C(=O)NC3=O)c2)CC1
Population Apoptotic (%) [1]: 41% and 32%
Population Fragmented Nuclei (%) [1]: 14% and 30%
Population Healthy Nuclei (%) [1]: 68% and 46%
Population Hoechst High Intensity Objects (%) [1]: 2% and 5%
Population Membrane Permeable-Phenotype (%) [1]: 0% and 5%
Population Mitochondria Different-Phenotype (%) [1]: 9% and 5%
Population Mitotic Cells (%) [1]: 58% and 67%
Population Normal (%) [1]: 97% and 94%
Population Pyknosed Nuclei (%) [1]: 17% and 22%
Population Tubulin-Different-Phenotype (%) [1]: 30% and 56%
Total Cell Count [1]: 144 and 170
Population Apoptotic (%) [2]: 33% and 35%
Population Fragmented Nuclei (%) [2]: 17% and 26%
Population Healthy Nuclei (%) [2]: 50% and 31%
Population Hoechst High Intensity Objects (%) [2]: 4% and 6%
Population Mitochondria Different-Phenotype (%) [2]: 25% and 10%
Population Mitotic Cells (%) [2]: 66% and 64%
Population Normal (%) [2]: 96% and 93%
Population Pyknosed Nuclei (%) [2]: 32% and 42%
Population Tubulin-Different-Phenotype (%) [2]: 83% and 90%
Total Cell Count [2]: 125 and 137
Population Apoptotic (%) [3]: 50% and 31%
Population Fragmented Nuclei (%) [3]: 22% and 31%
Population Healthy Nuclei (%) [3]: 61% and 45%
Population Hoechst High Intensity Objects (%) [3]: 1% and 8%
Population Membrane Permeable-Phenotype (%) [3]: 0% and 2%
Population Mitochondria Different-Phenotype (%) [3]: 3% and 8%
Population Mitotic Cells (%) [3]: 50% and 68%
Population Normal (%) [3]: 98% and 91%
Population Pyknosed Nuclei (%) [3]: 16% and 23%
Population Tubulin-Different-Phenotype (%) [3]: 40% and 58%
Total Cell Count [3]: 161 and 176
Population Apoptotic (%) [4]: 26% and 36%
Population Fragmented Nuclei (%) [4]: 24% and 27%
Population Healthy Nuclei (%) [4]: 40% and 33%
Population Hoechst High Intensity Objects (%) [4]: 7% and 3%
Population Membrane Permeable-Phenotype (%) [4]: 2% and 6%
Population Mitochondria Different-Phenotype (%) [4]: 30% and 20%
Population Mitotic Cells (%) [4]: 73% and 63%
Population Normal (%) [4]: 92% and 96%
Population Pyknosed Nuclei (%) [4]: 34% and 39%
Population Tubulin-Different-Phenotype (%) [4]: 79% and 90%
Total Cell Count [4]: 131 and 138
Population Apoptotic (%) [5]: 64% and 41%
Population Fragmented Nuclei (%) [5]: 21% and 33%
Population Healthy Nuclei (%) [5]: 61% and 37%
Population Hoechst High Intensity Objects (%) [5]: 5% and 7%
Population Membrane Permeable-Phenotype (%) [5]: 0% and 1%
Population Mitochondria Different-Phenotype (%) [5]: 12% and 15%
Population Mitotic Cells (%) [5]: 36% and 58%
Population Normal (%) [5]: 94% and 92%
Population Pyknosed Nuclei (%) [5]: 17% and 28%
Population Tubulin-Different-Phenotype (%) [5]: 38% and 67%
Total Cell Count [5]: 155 and 165
Population Apoptotic (%) [6]: 54%
Population Fragmented Nuclei (%) [6]: 33% and 35%
Population Healthy Nuclei (%) [6]: 27% and 25%
Population Hoechst High Intensity Objects (%) [6]: 12% and 6%
Population Membrane Permeable-Phenotype (%) [6]: 0% and 10%
Population Mitochondria Different-Phenotype (%) [6]: 53% and 30%
Population Mitotic Cells (%) [6]: 45%
Population Normal (%) [6]: 87% and 93%
Population Pyknosed Nuclei (%) [6]: 38% and 40%
Population Tubulin-Different-Phenotype (%) [6]: 93% and 83%
Total Cell Count [6]: 123 and 129

O=C(Nc1cc(C(F)(F)F)cc(C(F)(F)F)c1)c1cc(Cl)ccc1O [IMD-0354]
Population Apoptotic (%) [1]: 6.12% and 12.9%
Population Fragmented Nuclei (%) [1]: 11.69% and 4.09%
Population Healthy Nuclei (%) [1]: 56.49% and 77.78%
Population Hoechst High Intensity Objects (%) [1]: 0%
Population Membrane Permeable-Phenotype (%) [1]: 4.6% and 8.27%
Population Mitochondria Different-Phenotype (%) [1]: 6.9% and 2.26%
Population Mitotic Cells (%) [1]: 93.88% and 87.1%
Population Normal (%) [1]: 100%
Population Pyknosed Nuclei (%) [1]: 31.82% and 18.13%
Population Tubulin-Different-Phenotype (%) [1]: 8.05% and 22.56%
Total Cell Count [1]: 154 and 171
Population Apoptotic (%) [2]: 0% and 6.33%
Population Fragmented Nuclei (%) [2]: 23.45% and 22.08%
Population Healthy Nuclei (%) [2]: 49.56% and 45%
Population Hoechst High Intensity Objects (%) [2]: 0%
Population Membrane Permeable-Phenotype (%) [2]: 3.57% and 2.78%
Population Mitochondria Different-Phenotype (%) [2]: 0% and 6.48%
Population Mitotic Cells (%) [2]: 100% and 93.67%
Population Normal (%) [2]: 100%
Population Pyknosed Nuclei (%) [2]: 26.99% and 32.92%
Total Cell Count [2]: 226 and 240
Population Apoptotic (%) [3]: 9.09% and 16.33%
Population Fragmented Nuclei (%) [3]: 10.5% and 2.76%
Population Healthy Nuclei (%) [3]: 59.12% and 70.17%
Population Hoechst High Intensity Objects (%) [3]: 0%
Population Membrane Permeable-Phenotype (%) [3]: 8.41% and 8.66%
Population Mitochondria Different-Phenotype (%) [3]: 2.8% and 0.79%
Population Mitotic Cells (%) [3]: 90.91% and 83.67%
Population Normal (%) [3]: 100%
Population Pyknosed Nuclei (%) [3]: 30.39% and 27.07%
Population Tubulin-Different-Phenotype (%) [3]: 14.02% and 25.2%
Total Cell Count [3]: 181
Population Apoptotic (%) [4]: 7.58% and 18.81%
Population Fragmented Nuclei (%) [4]: 25.35% and 26.19%
Population Healthy Nuclei (%) [4]: 44.24% and 33.73%
Population Hoechst High Intensity Objects (%) [4]: 0%
Population Mitochondria Different-Phenotype (%) [4]: 0% and 1.18%
Population Mitotic Cells (%) [4]: 92.42% and 81.19%
Population Normal (%) [4]: 100%
Population Pyknosed Nuclei (%) [4]: 30.41% and 40.08%
Total Cell Count [4]: 217 and 252
Population Apoptotic (%) [5]: 7.14% and 17.65%
Population Fragmented Nuclei (%) [5]: 19.1% and 8.99%
Population Healthy Nuclei (%) [5]: 49.44% and 71.91%
Population Hoechst High Intensity Objects (%) [5]: 0%
Population Membrane Permeable-Phenotype (%) [5]: 5.68% and 16.41%
Population Mitochondria Different-Phenotype (%) [5]: 9.09% and 0%
Population Mitotic Cells (%) [5]: 92.86% and 82.35%
Population Normal (%) [5]: 100%
Population Pyknosed Nuclei (%) [5]: 31.46% and 19.1%
Population Tubulin-Different-Phenotype (%) [5]: 18.18% and 32.03%
Total Cell Count [5]: 178
Population Apoptotic (%) [6]: 32.47% and 70.37%
Population Fragmented Nuclei (%) [6]: 33.5%
Population Healthy Nuclei (%) [6]: 28% and 39.5%
Population Hoechst High Intensity Objects (%) [6]: 0%
Population Membrane Permeable-Phenotype (%) [6]: 17.86% and 22.78%
Population Mitochondria Different-Phenotype (%) [6]: 1.79% and 2.53%
Population Mitotic Cells (%) [6]: 67.53% and 29.63%
Population Normal (%) [6]: 100%
Population Pyknosed Nuclei (%) [6]: 38.5% and 27%
Population Tubulin-Different-Phenotype (%) [6]: 26.79% and 75.95%
Total Cell Count [6]: 200

From ChEMBL document CHEMBL5724801, “EUbOPEN Chemogenomics Library - Multiplex” (2024)
